The source made the active and inactive calls. No cut-off for these calls is given here.
Key:
[1] = tested on: MCF7; test: Cytotoxicity against human MCF7 cells after 48 hrs by MTT assay; format: functional, cell-based; conditions: MCF7, 48 h
How it was run: (§1)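 Cells at 5–10 × 10³/well grown overnight in RPMI-1640, then exposed in triplicate to a concentration series for 48 h. MTT (1 mg/mL) added for the final 4 h, formazan dissolved in DMSO, read at 570 nm against 595 nm reference. Untreated cells served as negative control, 1% Triton-treated cells as positive control. Inhibition calculated relative to negative-control OD. IC50 taken as concentration giving 50% growth inhibition.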

[2] = tested on: U-87MG ATCC; test: Induction of NO production in human U87 cells at 100 uM after 30 to 300 mins by Griess assay; format: functional, cell-based
How it was run: (§2)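 Cells treated with compound at 100 µM. Nitrate/nitrite in cell lysates measured by Griess reaction at 540 nm over 30–300 min and quantified from a sodium nitrate standard curve. Diluent-treated cells gave background. Reported values are means of two experiments at 240 min post-treatment.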

[3] = tested on: MDA-MB-231; test: Cytotoxicity against human MDA-MB-231 cells after 48 hrs by MTT assay; format: functional, cell-based; conditions: MDA-MB-231, 48 h; how it was run: as §1
[4] = tested on: U-251; test: Induction of NO production in human U251 cells at 100 uM after 30 to 300 mins by Griess assay; format: functional, cell-based; how it was run: as §2
[5] = Cytotoxicity against human U87 cells after 48 hrs by MTT assay; format: functional, cell-based, U-87MG ATCC; conditions: U-87 MG; how it was run: as §1
[6] = tested on: SGC-7901; test: Induction of NO production in human SGC7901 cells at 100 uM after 30 to 300 mins by Griess assay; format: functional, cell-based; how it was run: as §2
[7] = tested on: U-251; test: Cytotoxicity against human U251 cells after 48 hrs by MTT assay; format: functional, cell-based; conditions: U-251, 48 h; how it was run: as §1
[8] = tested on: MDA-MB-231; test: Induction of NO production in human MDA-MB-231 cells at 100 uM after 30 to 300 mins by Griess assay; format: functional, cell-based; how it was run: as §2
[9] = tested on: SGC-7901; test: Cytotoxicity against human SGC7901 cells after 48 hrs by MTT assay; format: functional, cell-based; conditions: SGC-7901, 48 h; how it was run: as §1
[10] = tested on: MCF7; test: Induction of NO production in human MCF7 cells at 100 uM after 30 to 300 mins by Griess assay; format: functional, cell-based; how it was run: as §2
[11] = tested on: MDA-MB-231; test: Ratio of IC50 for FTA to IC50 for drug for cytotoxicity against human MDA-MB-231 cells after 48 hrs by MTT assay; format: functional
[12] = tested on: MDA-MB-231; test: Ratio of IC50 for sorafenib to IC50 for drug for cytotoxicity against human MDA-MB-231 cells after 48 hrs by MTT assay; format: functional
[13] = tested on: MDA-MB-231; test: Inhibition of Ras activation in human MDA-MB-231 cells assessed as reduction in phosphorylated Raf levels at 5 uM after 8 hrs by Western blot; format: cell-based
How it was run: (§3)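 MDA-MB-231 cells at 1.5 × 10⁵/mL exposed to 1 or 5 µM compound or vehicle for 8 h, then harvested and lysed. Lysates resolved by SDS–PAGE and immunoblotted with antibodies to phospho-Akt (Ser473), phospho-ERK (Thr202/Tyr204), phospho-Raf (Ser259), total Akt, total ERK and β-actin. Detection by HRP-conjugated secondary antibodies and enhanced chemiluminescence. Blots representative of two experiments.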

[14] = tested on: MDA-MB-231; test: Inhibition of Ras activation in human MDA-MB-231 cells assessed as reduction in phosphorylated Akt levels at 5 uM after 8 hrs by Western blot; format: cell-based; how it was run: as §3
[15] = tested on: MDA-MB-231; test: Inhibition of Ras activation in human MDA-MB-231 cells assessed as reduction in phosphorylated ERK levels at 5 uM after 8 hrs by Western blot; format: cell-based; how it was run: as §3
[16] = tested on: MDA-MB-231; test: Induction of NO production in human MDA-MB-231 cells at 100 uM after 30 to 300 mins by Griess assay in presence of hemoglobin; format: functional, cell-based
How it was run: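 MDA-MB-231 cells (5 × 10⁶/well) were treated in triplicate with 100 µM compound […], harvested and lysed. Lysates were mixed with Griess reagent for 30–300 min and absorbance read at 540 nm. Nitrate/nitrite was quantified against a sodium nitrate standard curve, with diluent-treated cells as background.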

[17] = tested on: MDA-MB-231; test: Cytotoxicity against human MDA-MB-231 cells after 24 hrs by MTT assay in presence of hemoglobin

Row | SMILES | IC50 [1] | Activity [2] | IC50 [3] | Activity [4] | IC50 [5] | Activity [6] | IC50 [7] | Activity [8] | IC50 [9] | Activity [10] | Ratio IC50 [11] | Ratio IC50 [12] | Activity [13] | Activity [14] | Activity [15] | Activity [16] | Activity [17]
1 | CC(C)=CCC/C(C)=C/CC/C(C)=C/CSc1ccccc1C(=O)NCC(=O)OCCOCCOc1no[n+]([O-])c1S(=O)(=O)c1ccccc1 | 6.59 µM | Active | 2.41 µM | Active | 7.34 µM | Active | 8.58 µM | Active | 19.5 µM | Active |  |  |  |  |  |  | 
2 | CC(C)=CCC/C(C)=C/CC/C(C)=C/CSc1ccccc1C(=O)N1CCC[C@H]1C(=O)OCC#CCOc1no[n+]([O-])c1S(=O)(=O)c1ccccc1 | 5.49 µM | Active | 1.07 µM | Active | 13.5 µM | Active | 3.56 µM | Active | 7.35 µM | Active | 50 | 4 |  |  |  |  | 
3 | CC(C)=CCC/C(C)=C/CC/C(C)=C/CSc1ccccc1C(=O)N1CCC[C@H]1C(=O)OC(C)CCOc1no[n+]([O-])c1S(=O)(=O)c1ccccc1 (stereo partly drawn) | 6.5 µM |  | 1.54 µM |  | 8.47 µM |  | 7.93 µM |  | 13.9 µM |  |  |  |  |  |  |  | 
4 | CC(C)=CCC/C(C)=C/CC/C(C)=C/CSc1ccccc1C(=O)O [SALIRASIB] | 46.8 µM |  | 51.2 µM |  | 54 µM |  | 46.9 µM |  | 37.7 µM |  |  |  | inactive | inactive | inactive |  | 
5 | CC(C)=CCC/C(C)=C/CC/C(C)=C/CSc1ccccc1C(=O)N[C@@H](C)C(=O)OCCCCOc1no[n+]([O-])c1S(=O)(=O)c1ccccc1 | 8.68 µM |  | > 50 µM |  | 26.4 µM |  | 7.95 µM |  | 44.6 µM |  |  |  |  |  |  |  | 
6 | CC(C)=CCC/C(C)=C/CC/C(C)=C/CSc1ccccc1C(=O)N[C@@H](Cc1ccccc1)C(=O)OCC#CCOc1no[n+]([O-])c1S(=O)(=O)c1ccccc1 | > 50 µM |  | > 50 µM |  | > 50 µM |  | > 50 µM |  | > 50 µM |  |  |  |  |  |  |  | 
7 | CC(C)=CCC/C(C)=C/CC/C(C)=C/CSc1ccccc1C(=O)NCC(=O)OCCCCOc1no[n+]([O-])c1S(=O)(=O)c1ccccc1 | 25.1 µM |  | 9.99 µM |  | > 50 µM |  | 28.2 µM |  | > 50 µM |  |  |  |  |  |  |  | 
8 | CC(C)=CCC/C(C)=C/CC/C(C)=C/CSc1ccccc1C(=O)N[C@@H](Cc1ccccc1)C(=O)OC(C)CCOc1no[n+]([O-])c1S(=O)(=O)c1ccccc1 (stereo partly drawn) | > 50 µM | Active | > 50 µM | Active | > 50 µM | Active | > 50 µM | Active | > 50 µM | Active |  |  |  |  |  |  | 
9 | CC(C)=CCC/C(C)=C/CC/C(C)=C/CSc1ccccc1C(=O)NCC(=O)OC(C)CCOc1no[n+]([O-])c1S(=O)(=O)c1ccccc1 (stereo not drawn) | 9.11 µM |  | 7.26 µM |  | 15.3 µM |  | 10.8 µM |  | 11.9 µM |  |  |  |  |  |  |  | 
10 | CC(C)=CCC/C(C)=C/CC/C(C)=C/CSc1ccccc1C(=O)N1CCC[C@H]1C(=O)OCCOCCOc1no[n+]([O-])c1S(=O)(=O)c1ccccc1 | 8.77 µM | Active | 3.16 µM | Active | 12.9 µM | Active | 4.83 µM | Active | 7.86 µM | Active |  |  |  |  |  |  | 
11 | CC(C)=CCC/C(C)=C/CC/C(C)=C/CSc1ccccc1C(=O)N[C@@H](Cc1ccccc1)C(=O)OCCCCOc1no[n+]([O-])c1S(=O)(=O)c1ccccc1 | > 50 µM |  | > 50 µM |  | > 50 µM |  | > 50 µM |  | > 50 µM |  |  |  |  |  |  |  | 
12 | O=S(=O)(c1ccccc1)c1c(OCCCCO)no[n+]1[O-] |  |  | 9.87 µM |  |  |  |  |  |  |  |  |  |  |  |  |  | 
13 | CC(C)=CCC/C(C)=C/CC/C(C)=C/CSc1ccccc1C(=O)N[C@@H](C)C(=O)OCC#CCOc1no[n+]([O-])c1S(=O)(=O)c1ccccc1 | 5.03 µM |  | 1.01 µM |  | 5.18 µM |  | 7.31 µM |  | 11.4 µM |  |  |  |  |  |  |  | 
14 | CC(C)=CCC/C(C)=C/CC/C(C)=C/CSc1ccccc1C(=O)N[C@@H](C)C(=O)OC(C)CCOc1no[n+]([O-])c1S(=O)(=O)c1ccccc1 (stereo partly drawn) | 11.1 µM |  | 5.05 µM |  | 20.4 µM |  | 15.3 µM |  | > 50 µM |  |  |  |  |  |  |  | 
15 | CNC(=O)c1cc(Oc2ccc(NC(=O)Nc3ccc(Cl)c(C(F)(F)F)c3)cc2)ccn1 [SORAFENIB] | 8.83 µM |  | 4.77 µM |  | 21.1 µM |  | 24.7 µM |  | 10.4 µM |  |  |  |  |  |  |  | 
16 | O=S(=O)(c1ccccc1)c1c(OCC#CCO)no[n+]1[O-] |  |  | 6.97 µM |  |  |  |  |  |  |  |  |  |  |  |  |  | 
17 | CC(C)=CCC/C(C)=C/CC/C(C)=C/CSc1ccccc1C(=O)N[C@@H](C)C(=O)OCCOCCOc1no[n+]([O-])c1S(=O)(=O)c1ccccc1 | 7.68 µM | Active | 4.21 µM | Active | 18.1 µM | Active | 8.04 µM | Active | 11.3 µM | Active |  |  | Active | Active | Active | inactive | inactive
18 | CC(C)=CCC/C(C)=C/CC/C(C)=C/CSc1ccccc1C(=O)N[C@@H](Cc1ccccc1)C(=O)OCCOCCOc1no[n+]([O-])c1S(=O)(=O)c1ccccc1 | > 50 µM |  | > 50 µM |  | > 50 µM |  | > 50 µM |  | > 50 µM |  |  |  |  |  |  |  | 
19 | CC(C)=CCC/C(C)=C/CC/C(C)=C/CSc1ccccc1C(=O)NCC(=O)OCC#CCOc1no[n+]([O-])c1S(=O)(=O)c1ccccc1 | 6.91 µM | Active | 7.23 µM | Active | 14.8 µM | Active | 11.7 µM | Active | 11.4 µM | Active |  |  |  |  |  |  | 
20 | O=S(=O)(c1ccccc1)c1c(OCCOCCO)no[n+]1[O-] |  |  | 20.5 µM |  |  |  |  |  |  |  |  |  |  |  |  |  | 
21 | CC(C)=CCC/C(C)=C/CC/C(C)=C/CSc1ccccc1C(=O)N1CCC[C@H]1C(=O)OCCCCOc1no[n+]([O-])c1S(=O)(=O)c1ccccc1 | 7.47 µM |  | 3.14 µM |  | 9 µM |  | 6.99 µM |  | 22.5 µM |  |  |  |  |  |  |  | 

Source: ChEMBL document CHEMBL1157810, “Synthesis and evaluation of nitric oxide-releasing derivatives of farnesylthiosalicylic acid as anti-tumor agents” (Bioorg Med Chem, 2010)
